ChEMBL document CHEMBL1240350, “In vitro activity of CEM-101 against Streptococcus pneumoniae and Streptococcus pyogenes with defined macrolide resistance mechanisms” (Antimicrob Agents Chemother, 2010)
Converted amounts (≈) assume the structure as drawn.

Legend:
Streptococcus pneumoniae [1] = assay: Antibacterial activity against macrolide-resistant Streptococcus pneumoniae 3665 harboring mef(A) gene after 26 passages and 10 compound-free subculturing by retest method; type: functional
Streptococcus pneumoniae [2] = assay: Antibacterial activity against macrolide-susceptible Streptococcus pneumoniae 7127 harboring S20N mutation in L4 ribosomal protein and A105V mutation in L22 ribosomal protein after 16 passages and 10 compound-free subculturing by retest method; type: functional
Streptococcus pyogenes [3] = assay: Antibacterial activity against macrolide-resistant Streptococcus pyogenes 2094 harboring erm(A) gene after 5 passages and 10 compound-free subculturing by retest method
Streptococcus pyogenes [4] = assay: Antibacterial activity against macrolide-resistant Streptococcus pyogenes 2094 harboring erm(A) gene after 6 passages and 10 compound-free subculturing by retest method
Streptococcus pneumoniae [5] = assay: Antibacterial activity against Streptococcus pneumoniae harboring mutation in 23S rRNA after overnight incubation by agar dilution method; type: functional
Method in brief: (§1)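 Clinical isolates collected 1998–2008, with macrolide-resistance genes confirmed by PCR. MICs by agar dilution on Mueller-Hinton agar with 5% sheep blood. Inoculum 10^4 CFU/spot, incubated overnight at 35°C in ambient air. S. pneumoniae ATCC 49619 was the quality-control strain in every run.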

Streptococcus pneumoniae [6] = assay: Antibacterial activity against macrolide-resistant Streptococcus pneumoniae harboring erm(B) and mef(A) gene after overnight incubation by agar dilution method; type: functional
Method in brief: (§2)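 Agar dilution MICs on Mueller-Hinton agar with 5% sheep blood. Inoculum 10^4 CFU/spot, incubated overnight at 35°C in ambient air. Clinical S. pneumoniae or group A streptococcal isolates; resistance genotypes (erm(B), erm(A), mef(A)/mef(E)) were assigned by PCR. S. pneumoniae ATCC 49619 served as QC strain in each run. Range, MIC50 and MIC90 reported per phenotype group.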

Streptococcus pneumoniae [7] = assay: Antibacterial activity against macrolide-susceptible Streptococcus pneumoniae 1077 after 29 passages and 10 compound-free subculturing by retest method; type: functional
Streptococcus pneumoniae [8] = assay: Antibacterial activity against penicillin-resistant Streptococcus pneumoniae after overnight incubation by agar dilution method; type: functional
Method in brief: (§3)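 Agar dilution on Mueller-Hinton agar supplemented with 5% sheep blood. Inoculum 10^4 CFU/spot, incubated overnight at 35°C in ambient air. Test strains were clinical pneumococcal isolates. S. pneumoniae ATCC 49619 was included as the quality control strain in each run. MIC range, MIC50 and MIC90 were reported for each susceptibility category.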

Streptococcus pyogenes [9] = assay: Antibacterial activity against macrolide-resistant Streptococcus pyogenes 2011 harboring mef(A) gene after overnight incubation by agar dilution method
Streptococcus pneumoniae [10] = assay: Antibacterial activity against macrolide-resistant Streptococcus pneumoniae 3009 harboring mutation in 23S rRNA after 20 passages and 10 compound-free subculturing by retest method; type: functional
Streptococcus pneumoniae [11] = assay: Antibacterial activity against quinolone-resistant Streptococcus pneumoniae after overnight incubation by agar dilution method; type: functional; method in brief: as §3
Streptococcus pneumoniae [12] = assay: Antibacterial activity against macrolide-susceptible Streptococcus pneumoniae 1077 after 15 passages and 10 compound-free subculturing by retest method; type: functional
Streptococcus pneumoniae [13] = assay: Antibacterial activity against macrolide-susceptible Streptococcus pneumoniae 1077 after 43 passages and 10 compound-free subculturing by retest method; type: functional
Streptococcus pneumoniae [14] = assay: Antibacterial activity against macrolide-resistant Streptococcus pneumoniae 3009 harboring mutation in 23S rRNA after overnight incubation by agar dilution method; type: functional
Streptococcus pneumoniae [15] = assay: Antibacterial activity against macrolide-resistant Streptococcus pneumoniae 1635 harboring erm(A) gene after 49 passages and 10 compound-free subculturing by retest method; type: functional
Method in brief: (§4)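 Multistep selection by daily serial passage in subinhibitory drug concentrations. Medium was cation-adjusted Mueller-Hinton broth plus 5% lysed horse blood. Each day the next inoculum came from the tube 1–2 dilutions below the MIC whose turbidity matched the growth control, for up to 50 days. Clone MICs by CLSI macrodilution; identity to the parent confirmed by SmaI PFGE.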

Streptococcus pneumoniae [16] = assay: Antibacterial activity against macrolide-resistant Streptococcus pneumoniae 1635 harboring erm(A) gene after 32 passages and 10 compound-free subculturing by retest method; type: functional; method in brief: as §4
Streptococcus pneumoniae [17] = assay: Antibacterial activity against Streptococcus pneumoniae harboring mutation in L4 ribosomal protein after overnight incubation by agar dilution method; type: functional; method in brief: as §1
Streptococcus pyogenes [18] = assay: Antibacterial activity against macrolide-susceptible Streptococcus pyogenes 2132 after 28 passages and 10 compound-free subculturing by retest method
Streptococcus pneumoniae [19] = assay: Antibacterial activity against Streptococcus pneumoniae harboring erm(B) and mef(A) gene after overnight incubation by agar dilution method; type: functional; method in brief: as §1
Streptococcus pyogenes [20] = assay: Antibacterial activity against macrolide-resistant Streptococcus pyogenes harboring erm(B) gene after overnight incubation by agar dilution method; type: functional; method in brief: as §2
Streptococcus pyogenes [21] = assay: Antibacterial activity against Streptococcus pyogenes harboring mutation in L4 ribosomal protein after overnight incubation by agar dilution method; type: functional; method in brief: as §1
Streptococcus pyogenes [22] = assay: Antibacterial activity against macrolide-susceptible Streptococcus pyogenes after overnight incubation by agar dilution method; type: functional
Method in brief: (§5)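 Agar dilution on Mueller-Hinton agar supplemented with 5% sheep blood, inoculum 10^4 CFU/spot, read after overnight incubation at 35°C in ambient air. Clinical isolates with defined genotypes; S. pneumoniae ATCC 49619 quality control strain included in each run. MIC50/MIC90 are MICs inhibiting 50% and 90% of isolates.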

Streptococcus pneumoniae [23] = assay: Antibacterial activity against macrolide-resistant Streptococcus pneumoniae 2686 harboring mutation in L4 ribosomal protein after 14 passages and 10 compound-free subculturing by retest method; type: functional
Streptococcus pyogenes [24] = assay: Antibacterial activity against macrolide-susceptible Streptococcus pyogenes 2132 after 50 passages following overnight incubation by agar dilution method
Streptococcus pneumoniae [25] = assay: Antibacterial activity against penicillin-intermediate Streptococcus pneumoniae after overnight incubation by agar dilution method; type: functional; method in brief: as §5
Streptococcus pyogenes [26] = assay: Antibacterial activity against macrolide-resistant Streptococcus pyogenes 2011 harboring mef(A) gene after 35 passages and 10 compound-free subculturing by retest method
Streptococcus pyogenes [27] = assay: Antibacterial activity against macrolide-resistant Streptococcus pyogenes 237 harboring mutation in L4 ribosomal protein after 50 passages following overnight incubation by agar dilution method
Streptococcus pyogenes [28] = assay: Antibacterial activity against macrolide-resistant Streptococcus pyogenes 2368 harboring erm(B) gene after 18 passages and 10 compound-free subculturing by retest method
Streptococcus pneumoniae [29] = assay: Antibacterial activity against macrolide-resistant Streptococcus pneumoniae 3665 harboring mef(A) gene after 14 passages and 10 compound-free subculturing by retest method; type: functional
Streptococcus pneumoniae [30] = assay: Antibacterial activity against macrolide-resistant Streptococcus pneumoniae 24 harboring erm(B) gene after overnight incubation by agar dilution method; type: functional
Streptococcus pneumoniae [31] = assay: Antibacterial activity against macrolide-susceptible Streptococcus pneumoniae 7127 harboring S20N mutation in L4 ribosomal protein and A105V mutation in L22 ribosomal protein after overnight incubation by agar dilution method; type: functional
Streptococcus pneumoniae [32] = assay: Antibacterial activity against macrolide-resistant Streptococcus pneumoniae 1076 harboring erm(B) and mef(A) gene after 18 passages and 10 compound-free subculturing by retest method; type: functional; method in brief: as §4

SMILES: CC[C@H]1OC(=O)[C@H](C)C(=O)[C@H](C)[C@@H](O[C@@H]2O[C@H](C)C[C@H](N(C)C)[C@H]2O)[C@](C)(OC)C[C@@H](C)C(=O)[C@H](C)[C@H]2N(CCCCn3cnc(-c4cccnc4)c3)C(=O)O[C@]12C [TELITHROMYCIN]
- MIC (Streptococcus pneumoniae [1]): 0.06 µg/mL (≈ 0.0739 µM)
- MIC (Streptococcus pneumoniae [2]): 0.06 µg/mL (≈ 0.0739 µM)
- MIC (Streptococcus pyogenes [3]): 0.03 µg/mL (≈ 0.0369 µM)
- MIC (Streptococcus pyogenes [4]): 0.03 µg/mL (≈ 0.0369 µM)
- MIC (Streptococcus pneumoniae [5]): 0.03 µg/mL (≈ 0.0369 µM)
- MIC50 (Streptococcus pneumoniae [6]): 0.5 µg/mL (≈ 0.616 µM)
- MIC90 (Streptococcus pneumoniae [6]): 1 µg/mL (≈ 1.23 µM)
- MIC (Streptococcus pneumoniae [7]): 0.125 µg/mL (≈ 0.154 µM)
- MIC50 (Streptococcus pneumoniae [8]): 0.125 µg/mL (≈ 0.154 µM)
- MIC90 (Streptococcus pneumoniae [8]): 0.5 µg/mL (≈ 0.616 µM)
- MIC (Streptococcus pyogenes [9]): 0.5 µg/mL (≈ 0.616 µM)
- MIC (Streptococcus pneumoniae [10]): 0.06 µg/mL (≈ 0.0739 µM)
- MIC50 (Streptococcus pneumoniae [11]): 0.03 µg/mL (≈ 0.0369 µM)
- MIC90 (Streptococcus pneumoniae [11]): 0.125 µg/mL (≈ 0.154 µM)
- MIC (Streptococcus pneumoniae [12]): 0.25 µg/mL (≈ 0.308 µM)
- MIC (Streptococcus pneumoniae [13]): 0.06 µg/mL (≈ 0.0739 µM)
- MIC (Streptococcus pneumoniae [14]): 0.016 µg/mL (≈ 0.0197 µM)
- MIC (Streptococcus pneumoniae [15]): 0.016 µg/mL (≈ 0.0197 µM)
- MIC (Streptococcus pneumoniae [16]): 0.03 µg/mL (≈ 0.0369 µM)
- MIC50 (Streptococcus pneumoniae [17]): 0.125 µg/mL (≈ 0.154 µM)
- MIC90 (Streptococcus pneumoniae [17]): 0.25 µg/mL (≈ 0.308 µM)
- MIC (Streptococcus pyogenes [18]): 0.03 µg/mL (≈ 0.0369 µM)
- MIC50 (Streptococcus pneumoniae [19]): 0.5 µg/mL (≈ 0.616 µM)
- MIC90 (Streptococcus pneumoniae [19]): 1 µg/mL (≈ 1.23 µM)
- MIC50 (Streptococcus pyogenes [20]): 8 µg/mL (≈ 9.85 µM)
- MIC90 (Streptococcus pyogenes [20]): 16 µg/mL (≈ 19.7 µM)
- MIC (Streptococcus pyogenes [21]): 0.06 µg/mL (≈ 0.0739 µM)
- MIC50 (Streptococcus pyogenes [22]): 0.06 µg/mL (≈ 0.0739 µM)
- MIC90 (Streptococcus pyogenes [22]): 0.06 µg/mL (≈ 0.0739 µM)
- MIC (Streptococcus pneumoniae [23]): 0.06 µg/mL (≈ 0.0739 µM)
- MIC (Streptococcus pyogenes [24]): 0.03 µg/mL (≈ 0.0369 µM)
- MIC50 (Streptococcus pneumoniae [25]): 0.06 µg/mL (≈ 0.0739 µM)
- MIC90 (Streptococcus pneumoniae [25]): 0.5 µg/mL (≈ 0.616 µM)
- MIC (Streptococcus pyogenes [26]): 0.25 µg/mL (≈ 0.308 µM)
- MIC (Streptococcus pyogenes [27]): 0.125 µg/mL (≈ 0.154 µM)
- MIC (Streptococcus pyogenes [28]): > 64 µg/mL
- MIC (Streptococcus pneumoniae [29]): 0.25 µg/mL (≈ 0.308 µM)
- MIC (Streptococcus pneumoniae [29]; Streptococcus pneumoniae, 3665, read-out: MIC): 0.25 µg/mL (≈ 0.308 µM)
- MIC (Streptococcus pneumoniae [30]): 0.25 µg/mL (≈ 0.308 µM)
- MIC (Streptococcus pneumoniae [31]): 0.008 µg/mL (≈ 0.00985 µM)
- MIC (Streptococcus pneumoniae [32]): 32 µg/mL (≈ 39.4 µM)
